Assay results from different studies.
Compare with care: the assays were run in different laboratories.

NS(=O)(=O)c1nnc(NC(=O)C2CCCC3(CCCCC3)C2)s1 (stereo not shown)  compound remaining (metabolic stability; mouse, liver microsomes; 1 h): 47.7%
N#Cc1ccc(C[C@H](NC(=O)c2cc3ccc(F)cc3[nH]2)C(=O)N2CCc3ccccc32)cc1  compound remaining (metabolic stability; rat, liver microsomes; 10 µM, 30 min, pH 7.4): 90%
Cc1cn([C@H]2C[C@H](N=[N+]=[N-])[C@@H](CO)O2)c(=O)[nH]c1=O  CC50 (MT4; cell growth or viability, MTT; 5 days): > 7.48 µM
N#C[C@@]1(c2ccc3c(N)ncnn23)O[C@H](CO)[C@@H](O)[C@H]1O  fraction unbound (dog, plasma; 1 µM): 0.881
N#Cc1ccc(C[C@H](Nc2ncc(-c3ccc(F)cc3)o2)C(=O)N2CCc3ccccc32)cc1  compound remaining (metabolic stability; rat, liver microsomes; 10 µM, 30 min, pH 7.4): 40%
NS(=O)(=O)c1nnc(NC(=O)CCC2CC3CCC2C3)s1 (stereo not shown)  compound remaining (metabolic stability; mouse, liver microsomes; 1 h): 41%
Cc1cc(C#N)cc(C)c1Oc1nc(Nc2ccc(C#N)cc2)nc(N)c1Br  CC50 (MT4; cell growth or viability, MTT; 5 days): > 4.59 µM
COc1cc(-c2cc(C(C)=O)n3ccccc23)c(OC)cc1Cn1ccnc1  compound remaining (metabolic stability; rat, liver microsomes; 1 µM, 1 h, pH 7.4): 62%
N#Cc1ccc(C[C@H](Nc2c(Nc3ccc(F)cc3)c(=O)c2=O)C(=O)N2CCc3ccccc32)cc1  compound remaining (metabolic stability; rat, liver microsomes; 10 µM, 30 min, pH 7.4): 35%
Cc1cc(/C=C/C#N)cc(C)c1Nc1ccnc(Nc2ccc(C#N)cc2)n1  CC50 (MT4; cell growth or viability, MTT; 5 days): > 5.46 µM
